Experiment [1] is described as follows: reduced viability of SK-BR-3 breast cancer cells – cell-based, 24 h, human, pilot screen (AID 572;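 active means viability at or below 10% of carrier control in both of two separate runs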;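 further: compound exposure lasted between 18 and 24 h rather than exactly 24 h; 100% = carrier-treated control wells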). To be noted: SK-BR-3 viability, CellTiter-Glo luminescence, at 10 µM, stronger effect = lower value.
Experiment [2] can be described thus: HUVEC growth inhibition – cell-based, human, primary screen (AID 575;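 active means viability at or below 30% in both replicate assays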;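 further: 100% = median of untreated cell wells with 0.1% DMSO on each plate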). To be noted: HUVEC proliferation, CellTiter-Glo luminescence, 72 h; at 10 µM; stronger effect = lower value. In short, it runs like this: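 Timing: 72 h treatment at 37 °C; material: HUVEC primary cells; technique: CellTiter-Glo luminescence measuring cellular ATP; controls: vehicle and MePR control wells; measure: percent of median DMSO-control luminescence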

A short description of experiment [3]: H69AR cell proliferation blockers – human, duplicate replicates, primary screen (AID 580;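 active means viability at or under a set limit in both replicates, limit being median viability minus 3 SD, cut at about 48% in these data, passing the limit was not always enough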;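 further: 100% = mean luminescence of untreated wells and 0% = no signal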). To be noted: H69AR lung tumor cells viability, ATP luminescence, 72 h; at 10 µM; stronger effect = lower value.
A short description of experiment [4]: MRP1 drug-resistance reversers in H69AR cells – cell-based, doxorubicin co-treatment, pilot screen (AID 601). The settings on record: CellTiter-Glo, 72 h, at 10 µM; for differential viability (reversal): stronger effect = higher value.
Experiment [5] in a line: yeast transport mutant growth inhibition pilot in 384-well plates, post-Golgi transport modulator project (AID 636; in the data active means inhibition above about 31%). To be noted: absorbance 615 nm, about 18 h, stronger effect = higher value.
Experiment [6] in a line: growth suppression of yeast trafficking mutant, preliminary HTS, modulators of trafficking downstream of Golgi apparatus project, 1536-format plate, OD 615 nm (AID 637; in the data active means inhibition above about 30%). The settings on record: yeast transport mutant growth, absorbance 615 nm, 18 h; stronger effect = higher value.
Where [7] appears, read: H69AR cells + 2 uM doxorubicin, measured here: viability with 2 uM doxorubicin, stronger effect = lower value.
Where [8] appears, read: H69AR cells, compound alone cytotoxicity.

Active and inactive are the calls of the source.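 How the source made its calls, unless noted: active means viability loss from added drug above about 55%, and viability with drug at most 40%, in both replicates (limit read from the data, passing the limit was not always enough); inconclusive means both conditions met in only one replicate; inactive means neither replicate meets both conditions.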

Turning to `CC(=O)c1c(C)[nH]c(C(=O)Nc2c(C)n(C)n(-c3ccccc3)c2=O)c1C`, the viability is 82% (inactive) in experiment [1]; 101% (inactive) in experiment [2]; 90.2% (inactive) in experiment [3]; 82.2% in experiment [4] (setting [7]); 90.2% in experiment [4] (setting [8]). Besides, the differential viability (reversal) in experiment [4] (H69AR cells + 2 uM doxorubicin) is 7.98% (inactive). For the same compound, the results for the inhibition in experiment [5] and in experiment [6] were -8.63% (inactive) and 0% (inactive), respectively.
On to `O=C(CSc1ncn[nH]1)NC1CC2CCC1C2` (stereo not drawn), for which the viability is 94% (inactive) in experiment [1]; 103% (inactive) in experiment [2]; 98% (inactive) in experiment [3]; 120% in experiment [4] (setting [7]); 98% in experiment [4] (setting [8]). Moreover, the differential viability (reversal) in experiment [4] (H69AR cells + 2 uM doxorubicin) was -22.4% (inactive). Besides, the figures for the inhibition in experiment [5] and in experiment [6] were -5.34% (inactive) and -1.82% (inactive), respectively.
As to `O=C(NCCC1=CCCCC1)C1CCN(S(=O)(=O)c2cnc[nH]2)CC1`, the viability is 83% (inactive) in experiment [1]; 111% (inactive) in experiment [2]; 104% (inactive) in experiment [3]; 88.1% in experiment [4] (setting [7]); 104% in experiment [4] (setting [8]). For the same compound, in experiment [4] (H69AR cells + 2 uM doxorubicin), the differential viability (reversal) is 15.5% (inactive). Further, the inhibition in experiment [5] is -5.6% (inactive); in experiment [6], -1.27% (inactive).
`C=CCN1C(=O)CS/C1=C(\C#N)S(=O)(=O)c1ccc(C)cc1`: the viability in experiment [1] is 114% (inactive); in experiment [2], 96.2% (inactive); in experiment [3], 85.5% (inactive); in experiment [4] (setting [7]) it was 88.2%; in experiment [4] (setting [8]) it was 85.5%. Also, the differential viability (reversal) in experiment [4] (H69AR cells + 2 uM doxorubicin) was -2.67% (inactive). The inhibition in experiment [5] is -5.62% (inactive); in experiment [6], -1.45% (inactive).
Consider `Clc1ccc2c(c1)[C@H]1OCC[C@H]1[C@@H](c1ccco1)N2`, for which the viability in experiment [1] is 104% (inactive); in experiment [2], 89.6% (inactive); in experiment [3] it was 86% (inactive); in experiment [4] (setting [7]), 85.6%; in experiment [4] (setting [8]), 86%. Also, in experiment [4] (H69AR cells + 2 uM doxorubicin), the differential viability (reversal) is 0.43% (inactive). In addition, the inhibition in experiment [5] was -0.13% (inactive); in experiment [6] it was -5.83% (inactive).
Turning to `Cc1cc(C)n(Cc2cc(C)c(Cn3nc(C)cc3C)cc2C)n1`, the viability in experiment [1] was 99% (inactive); in experiment [2] it was 101% (inactive); in experiment [3], 106% (inactive); in experiment [4] (setting [7]) it was 93.9%; in experiment [4] (setting [8]), 106%. Besides, the differential viability (reversal) in experiment [4] (H69AR cells + 2 uM doxorubicin) is 12.2% (inactive). For the same compound, the inhibition in experiment [5] is -4.73% (inactive); in experiment [6], 1.64% (inactive).
With `C=CCn1c(SCC(=O)C(C)(C)C)nnc1-c1ccccn1`, the viability in experiment [1] was 88% (inactive); in experiment [2], 94.4% (inactive); in experiment [3] it was 92.2% (inactive); in experiment [4] (setting [7]), 92.6%; in experiment [4] (setting [8]), 92.2%. For the same compound, the differential viability (reversal) in experiment [4] (H69AR cells + 2 uM doxorubicin) was -0.455% (inactive). The inhibition in experiment [5] was -7.57% (inactive); in experiment [6], -3.64% (inactive).
For `CCc1ccccc1N1C(=O)C2CC(C)=C(C)CC2C1=O` (stereo not drawn), the viability in experiment [1] was 89% (inactive); in experiment [2], 104% (inactive); in experiment [3] it was 103% (inactive); in experiment [4] (setting [7]), 84.7%; in experiment [4] (setting [8]) it was 103%. Also, the differential viability (reversal) in experiment [4] (H69AR cells + 2 uM doxorubicin) is 18% (inactive). The inhibition in experiment [5] was -5.73% (inactive); in experiment [6], 0% (inactive).
As to `Cc1ccc(Cl)c(Nc2ccccc2C(=O)O)c1Cl`, the viability in experiment [1] is 135% (inactive); in experiment [2], 47.9% (inactive); in experiment [3] it was 91.3% (inactive); in experiment [4] (setting [7]), 97.9%; in experiment [4] (setting [8]), 91.3%. Also, the differential viability (reversal) in experiment [4] (H69AR cells + 2 uM doxorubicin) was -6.54% (inactive). Besides, the inhibition in experiment [5] was -0.78% (inactive); in experiment [6] it was 4.67% (inactive).
With `Cc1cc(C)nc(-n2nc(C)cc2NC(=O)c2ccc(Br)o2)n1`, the viability was 108% (inactive) in experiment [1]; 87.4% (inactive) in experiment [2]; 71.9% (inactive) in experiment [3]; 83.3% in experiment [4] (setting [7]); 71.9% in experiment [4] (setting [8]). Besides, the differential viability (reversal) in experiment [4] (H69AR cells + 2 uM doxorubicin) is -11.4% (inactive). For the same compound, the values for the inhibition in experiment [5] and in experiment [6] were -3.73% (inactive) and 5.27% (inactive), respectively.
`c1ccc(-c2cc(N3CCCCC3)ncn2)cc1`: the viability in experiment [1] is 105% (inactive); in experiment [2], 101% (inactive); in experiment [3], 99.7% (inactive); in experiment [4] (setting [7]), 90.6%; in experiment [4] (setting [8]) it was 99.7%. The differential viability (reversal) in experiment [4] (H69AR cells + 2 uM doxorubicin) was 9.16% (inactive). Besides, the inhibition was -7.26% (inactive) in experiment [5] and -0.32% (inactive) in experiment [6].

The values above are taken from PubChem BioAssay.
